# Assay results as given in ChEMBL document CHEMBL1800056, “Discovery of 2-(6-{[(6-fluoroquinolin-2-yl)methyl]amino}bicyclo[3.1.0]hex-3-yl)-N-hydroxypyrimidine-5-carboxamide (CHR-3996), a class I selective orally active histone deacetylase inhibitor” (J Med Chem, 2010).
# Activity calls are given as the source filed them. No cut-off for these calls is given here.
# Tests used:
# [1] = target: Histone deacetylase 2 (Homo sapiens, UniProt Q92769); assay: Inhibition of human recombinant HDAC2 using fluor de Lys as substrate by fluorometric analysis
# Histone deacetylase 2, sequence (Q92769 whole entry): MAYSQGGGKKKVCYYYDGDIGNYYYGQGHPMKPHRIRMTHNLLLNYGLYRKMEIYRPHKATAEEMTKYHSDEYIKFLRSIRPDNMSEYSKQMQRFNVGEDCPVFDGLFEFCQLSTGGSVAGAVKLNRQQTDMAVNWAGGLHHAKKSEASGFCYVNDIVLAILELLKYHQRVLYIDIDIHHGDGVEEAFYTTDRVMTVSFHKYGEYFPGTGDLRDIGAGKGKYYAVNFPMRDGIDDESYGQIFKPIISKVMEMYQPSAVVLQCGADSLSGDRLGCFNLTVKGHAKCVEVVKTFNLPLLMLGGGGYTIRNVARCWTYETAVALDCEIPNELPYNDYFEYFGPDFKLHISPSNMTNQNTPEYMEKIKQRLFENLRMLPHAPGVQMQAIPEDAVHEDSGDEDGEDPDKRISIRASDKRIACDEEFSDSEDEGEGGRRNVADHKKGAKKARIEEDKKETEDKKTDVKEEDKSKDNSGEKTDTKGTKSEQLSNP
# [2] = test system: MIA PaCa-2; assay: Antiproliferative activity against human MIAPaCa2 cells after 72 hrs by WST-1 assay; type: functional; conditions: Homo sapiens, MIA PaCa-2, 72 h
# In short: (§1)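 Cells seeded at (1-5) × 10³/well in serum-containing medium for 24 h at 37 °C, 5% CO₂. Inhibitor added at 0.6-10000 nM for 72 h, with WST-1 pulse over the final 4 h. Formazan read at 450 nm (reference 650 nm). Expressed as % inhibition of vehicle response; GI50 is the concentration inhibiting 50% of vehicle response; n = 6 replicates.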
# [3] = Clearance in mouse liver microsomes assessed as compound remaining after 30 mins; type: ADME, Microsome; conditions: read-out: Activity
# [4] = target: Histone deacetylase 3 (Homo sapiens, UniProt O15379); assay: Inhibition of human recombinant HDAC3 using fluor de Lys as substrate by fluorometric analysis
# Histone deacetylase 3, sequence (O15379 whole entry): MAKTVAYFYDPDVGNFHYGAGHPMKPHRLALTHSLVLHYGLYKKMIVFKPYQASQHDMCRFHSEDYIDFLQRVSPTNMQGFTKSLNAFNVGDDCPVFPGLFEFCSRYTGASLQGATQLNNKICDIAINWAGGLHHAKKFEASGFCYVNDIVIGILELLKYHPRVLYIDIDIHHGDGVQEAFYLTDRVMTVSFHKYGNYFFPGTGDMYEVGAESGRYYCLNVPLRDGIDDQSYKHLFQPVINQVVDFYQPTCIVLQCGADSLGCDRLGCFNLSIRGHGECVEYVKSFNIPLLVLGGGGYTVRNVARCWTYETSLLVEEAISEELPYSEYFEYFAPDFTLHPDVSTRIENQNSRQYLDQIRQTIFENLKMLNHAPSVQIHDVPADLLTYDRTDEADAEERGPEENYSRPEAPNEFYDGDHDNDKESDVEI
# [5] = test system: HCT-116; assay: Cell cycle arrest in human HCT116 cells assessed as accumulation at G1 phase at 300 nM after 15 hrs by propidium iodide staining based flow cytometric analysis; type: functional
# [6] = target: Protein deacetylase HDAC6 (Homo sapiens, UniProt Q9UBN7); assay: Inhibition of human recombinant HDAC6 using fluor de Lys as substrate by fluorometric analysis
# [7] = test system: HCT-116; assay: Antiproliferative activity against human HCT116 cells after 72 hrs by WST-1 assay; type: functional; conditions: Homo sapiens, HCT-116, 72 h; in short: as §1
# [8] = AUC (0 to t) in dog at 1 mg/kg, iv; type: ADME, organism-based, Canis lupus familiaris; set-up: dose 1 mg/kg, route intravenous; conditions: plasma
# In short: (§2)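 Dog single dose: iv 1 mg/kg in 5% DMSO-HPβC (11.25% w/v); po 10 mg/kg in 5% DMSO-saline. AUC0-t in ng h/mL, clearance in (mL/min)/kg, t1/2 in h, F in %.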
# [9] = test system: HCT-116; assay: Cell cycle arrest in human HCT116 cells assessed as accumulation at sub-G1 phase at 300 nM after 15 hrs by propidium iodide staining based flow cytometric analysis; type: functional
# [10] = test system: U-937; assay: Antiproliferative activity against human U937 cells after 72 hrs by WST-1 assay; type: functional; conditions: Homo sapiens, U-937, 72 h; in short: as §1
# [11] = target: Histone deacetylase; assay: Inhibition of HDAC in human HeLa cells nuclear extract using fluor de Lys as substrate preincubated for 5 mins by fluorometric analysis; type: cell-based
# [12] = target: T1, Cytochrome P450 3A4 (Homo sapiens, UniProt P08684); assay: Inhibition of CYP3A4 at < 10 uM; type: ADME
# T1 sequence (P08684 whole entry): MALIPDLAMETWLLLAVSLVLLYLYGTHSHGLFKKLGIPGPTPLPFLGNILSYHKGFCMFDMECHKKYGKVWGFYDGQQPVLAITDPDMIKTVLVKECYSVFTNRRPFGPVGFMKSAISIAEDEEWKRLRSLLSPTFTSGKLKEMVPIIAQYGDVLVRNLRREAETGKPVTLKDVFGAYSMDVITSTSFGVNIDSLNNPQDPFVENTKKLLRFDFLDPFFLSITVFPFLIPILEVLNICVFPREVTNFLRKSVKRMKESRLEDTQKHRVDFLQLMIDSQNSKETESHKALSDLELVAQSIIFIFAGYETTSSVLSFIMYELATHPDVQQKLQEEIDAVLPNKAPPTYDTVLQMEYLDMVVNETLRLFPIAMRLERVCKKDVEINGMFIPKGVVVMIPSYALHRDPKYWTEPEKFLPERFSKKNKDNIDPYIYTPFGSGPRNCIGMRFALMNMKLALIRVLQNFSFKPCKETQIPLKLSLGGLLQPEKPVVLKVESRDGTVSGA
# [13] = test system: MG-63; assay: Antiproliferative activity against human MG63 cells after 72 hrs by WST-1 assay; type: functional; conditions: Homo sapiens, MG-63, 72 h; in short: as §1
# [14] = AUC (0 to t) in dog at 10 mg/kg, po; type: ADME, organism-based, Canis lupus familiaris; set-up: dose 10 mg/kg, route oral; conditions: plasma; in short: as §2
# [15] = test system: HuT78; assay: Antiproliferative activity against human HUT78 cells after 72 hrs by WST-1 assay; type: functional; conditions: HuT78, 72 h
# In short: (§3)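 Cells seeded at (1-5) × 10³/well in serum-containing medium for 24 h at 37 °C, 5% CO₂. Inhibitor added at 0.6-10000 nM for 72 h, with WST-1 pulse over the final 4 h. Formazan read at 450 nm (reference 650 nm).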
# [16] = AUC (0 to t) in plasma of CD1 mouse at 3 mg/kg, po; type: ADME, organism-based; set-up: dose 3 mg/kg, route oral
# In short: (§4)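 Oral cassette PK in CD1 mice: four compounds per cassette, each at 3 mg/kg po. AUC0-t (ng h/mL) measured in plasma and spleen; spleen/plasma AUC ratio reported.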
# [17] = test system: HCT-116; assay: Cell cycle arrest in human HCT116 cells assessed as accumulation at G2/M phase at 300 nM after 15 hrs by propidium iodide staining based flow cytometric analysis; type: functional
# [18] = test system: COR-L23; assay: Antiproliferative activity against doxorubicin-resistant human COR-L23 cells after 72 hrs by WST-1 assay; type: functional; conditions: Homo sapiens, COR-L23, 72 h; in short: as §1
# [19] = target: Histone deacetylase 1 (Homo sapiens, UniProt Q13547); assay: Inhibition of human recombinant HDAC1 using fluor de Lys as substrate by fluorometric analysis
# Histone deacetylase 1, sequence (Q13547 whole entry): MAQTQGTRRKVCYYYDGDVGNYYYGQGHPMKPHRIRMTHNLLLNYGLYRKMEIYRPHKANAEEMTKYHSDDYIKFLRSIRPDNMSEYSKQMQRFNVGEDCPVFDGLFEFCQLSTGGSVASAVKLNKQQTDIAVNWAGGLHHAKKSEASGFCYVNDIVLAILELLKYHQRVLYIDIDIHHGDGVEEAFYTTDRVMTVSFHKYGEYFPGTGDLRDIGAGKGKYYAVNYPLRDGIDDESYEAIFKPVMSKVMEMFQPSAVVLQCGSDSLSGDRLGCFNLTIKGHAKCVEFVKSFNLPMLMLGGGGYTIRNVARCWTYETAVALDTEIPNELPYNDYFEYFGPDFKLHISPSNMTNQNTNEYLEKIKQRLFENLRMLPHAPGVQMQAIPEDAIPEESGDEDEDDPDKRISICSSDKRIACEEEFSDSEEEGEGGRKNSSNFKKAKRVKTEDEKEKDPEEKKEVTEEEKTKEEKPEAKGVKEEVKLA
# [20] = test system: A2780; assay: Antiproliferative activity against human A2780 cells after 72 hrs by WST-1 assay; type: functional; conditions: Homo sapiens, A2780, 72 h; in short: as §1
# [21] = test system: HCT-116; assay: Cell cycle arrest in human HCT116 cells assessed as accumulation at S phase at 300 nM after 15 hrs by propidium iodide staining based flow cytometric analysis; type: functional
# [22] = Ratio of GI50 for human HCT116 cells to IC50 for HDAC in human HeLa cell nuclear extracts
# In short: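 Cell/enzyme ratio = HCT116 GI50 divided by HDAC IC50. Enzyme: HeLa nuclear extract (10 μg protein), 5 min preincubation, then Fluor de Lys substrate 62.5 μM, 15 min at room temperature. Stopped with developer containing trichostatin A; fluorescence ex 355/em 455 nm; eight concentrations in duplicate. Cells: HCT116, 72 h exposure (0.6-10000 nM), WST-1 read at 450 nm, n = 6.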
# [23] = target: T1, Cytochrome P450 3A4; assay: Inhibition of CYP3A4; type: ADME
# [24] = test system: DU-145; assay: Antiproliferative activity against human DU145 cells after 72 hrs by WST-1 assay; type: functional; conditions: DU-145, 72 h; in short: as §3
# [25] = test system: Spleen; assay: Ratio of AUC (0 to t) in spleen to plasma of CD1 mouse at 3 mg/kg, po; conditions: in vivo
# [26] = target: T2, Cytochrome P450 2C19 (Homo sapiens, UniProt P33261); assay: Inhibition of CYP2C19; type: ADME
# T2 sequence (P33261 whole entry): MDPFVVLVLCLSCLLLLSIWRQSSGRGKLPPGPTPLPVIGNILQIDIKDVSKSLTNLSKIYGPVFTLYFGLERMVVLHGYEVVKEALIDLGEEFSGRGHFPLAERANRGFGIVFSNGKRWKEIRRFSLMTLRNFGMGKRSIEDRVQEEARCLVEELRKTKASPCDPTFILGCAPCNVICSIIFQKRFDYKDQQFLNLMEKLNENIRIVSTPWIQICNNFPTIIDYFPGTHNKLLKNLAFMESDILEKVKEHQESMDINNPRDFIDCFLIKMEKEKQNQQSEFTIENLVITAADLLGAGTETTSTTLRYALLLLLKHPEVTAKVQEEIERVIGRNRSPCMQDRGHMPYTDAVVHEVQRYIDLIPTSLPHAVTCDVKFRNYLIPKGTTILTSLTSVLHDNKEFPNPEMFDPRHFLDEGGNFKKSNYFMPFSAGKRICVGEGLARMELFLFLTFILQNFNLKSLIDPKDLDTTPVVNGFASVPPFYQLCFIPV
# [27] = Clearance in human liver microsomes assessed as compound remaining after 30 mins; type: ADME, Microsome; conditions: read-out: Activity
# [28] = test system: A549; assay: Antiproliferative activity against human A549 cells after 72 hrs by WST-1 assay; type: functional; conditions: Homo sapiens, A549, 72 h; in short: as §1
# [29] = target: Histone deacetylase 5 (Homo sapiens, UniProt Q9UQL6); assay: Inhibition of human recombinant HDAC5 using fluor de Lys as substrate by fluorometric analysis
# Histone deacetylase 5, sequence (Q9UQL6 whole entry): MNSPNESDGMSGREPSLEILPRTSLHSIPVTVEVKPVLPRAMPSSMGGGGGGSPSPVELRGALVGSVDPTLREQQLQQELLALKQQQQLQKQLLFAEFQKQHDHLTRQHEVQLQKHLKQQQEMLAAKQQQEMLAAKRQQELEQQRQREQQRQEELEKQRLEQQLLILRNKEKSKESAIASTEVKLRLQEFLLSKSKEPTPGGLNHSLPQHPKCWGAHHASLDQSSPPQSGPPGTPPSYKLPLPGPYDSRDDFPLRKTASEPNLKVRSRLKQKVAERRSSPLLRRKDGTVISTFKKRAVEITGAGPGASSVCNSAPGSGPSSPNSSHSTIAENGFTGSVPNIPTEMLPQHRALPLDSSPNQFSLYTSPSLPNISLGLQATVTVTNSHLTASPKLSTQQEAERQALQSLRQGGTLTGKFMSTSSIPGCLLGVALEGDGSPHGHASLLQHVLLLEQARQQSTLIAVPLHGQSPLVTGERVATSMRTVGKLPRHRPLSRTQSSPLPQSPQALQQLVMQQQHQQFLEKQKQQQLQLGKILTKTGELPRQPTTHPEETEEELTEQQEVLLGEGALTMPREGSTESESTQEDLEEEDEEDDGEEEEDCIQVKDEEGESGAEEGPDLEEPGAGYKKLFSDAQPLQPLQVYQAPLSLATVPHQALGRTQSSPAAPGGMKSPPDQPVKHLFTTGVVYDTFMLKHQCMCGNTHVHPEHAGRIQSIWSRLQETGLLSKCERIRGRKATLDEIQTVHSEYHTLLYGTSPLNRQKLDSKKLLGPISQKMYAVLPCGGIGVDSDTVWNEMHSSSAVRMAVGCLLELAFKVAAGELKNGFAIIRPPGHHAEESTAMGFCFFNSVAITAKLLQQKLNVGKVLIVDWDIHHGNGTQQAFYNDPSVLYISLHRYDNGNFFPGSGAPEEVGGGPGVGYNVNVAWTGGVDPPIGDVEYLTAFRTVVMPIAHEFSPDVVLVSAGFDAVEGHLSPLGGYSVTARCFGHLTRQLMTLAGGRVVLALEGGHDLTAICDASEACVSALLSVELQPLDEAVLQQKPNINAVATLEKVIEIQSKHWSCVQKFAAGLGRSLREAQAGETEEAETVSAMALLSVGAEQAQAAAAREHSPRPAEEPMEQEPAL
# [30] = test system: PC-3; assay: Antiproliferative activity against human PC3 cells after 72 hrs by WST-1 assay; type: functional; conditions: PC-3, 72 h; in short: as §1
# [31] = target: T3, Cytochrome P450 2D6 (Homo sapiens, UniProt P10635); assay: Inhibition of CYP2D6; type: ADME
# T3 sequence (P10635 whole entry): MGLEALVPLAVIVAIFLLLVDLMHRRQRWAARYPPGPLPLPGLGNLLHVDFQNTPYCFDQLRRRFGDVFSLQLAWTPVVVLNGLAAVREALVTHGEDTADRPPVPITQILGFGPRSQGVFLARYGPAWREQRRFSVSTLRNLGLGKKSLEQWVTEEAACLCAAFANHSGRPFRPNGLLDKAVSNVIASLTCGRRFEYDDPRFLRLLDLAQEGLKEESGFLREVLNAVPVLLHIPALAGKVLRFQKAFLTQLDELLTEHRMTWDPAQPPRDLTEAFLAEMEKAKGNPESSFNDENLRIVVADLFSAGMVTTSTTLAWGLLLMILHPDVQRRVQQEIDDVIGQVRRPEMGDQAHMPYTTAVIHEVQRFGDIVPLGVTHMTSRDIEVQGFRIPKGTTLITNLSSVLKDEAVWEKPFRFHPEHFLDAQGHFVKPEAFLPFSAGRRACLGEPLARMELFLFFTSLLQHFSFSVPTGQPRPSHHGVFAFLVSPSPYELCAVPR
# [32] = target: T3, Cytochrome P450 2D6; assay: Inhibition of CYP2D6 at < 10 uM; type: ADME
# [33] = test system: LoVo; assay: Antiproliferative activity against human LoVo cells after 72 hrs by WST-1 assay; type: functional; conditions: Homo sapiens, LoVo, 72 h; in short: as §1
# [34] = target: T2, Cytochrome P450 2C19; assay: Inhibition of CYP 2C19 at < 10 uM; type: ADME
# [35] = AUC (0 to t) in spleen of CD1 mouse at 3 mg/kg, po; type: ADME, organism-based; set-up: dose 3 mg/kg, route oral; in short: as §4
# [36] = test system: HCT-116; assay: Induction of apoptosis in human HCT116 cells assessed as PARP cleavage after 30 hrs by Western blot analysis; type: functional, cell-based
# In short: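 HCT116 cells seeded at 2 × 10⁴ cells/mL and treated 24 h later for 30 h. RIPA lysates run at 10 μg/lane on 4-12% gels. Blotted with antibodies to PARP and cleaved PARP (1:1000); GAPDH as loading control; ECL detection.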
IC50 [1] [nM],GI50 [2] [nM],remaining at 0.5 h [3] [%],IC50 [4] [nM],IC50 [6] [nM],GI50 [7] [nM],AUC(0-t) [8] [ng·h/mL],GI50 [10] [nM],IC50 [11] [nM],inhibition (INH) [12],AUC(0-t) [14] [ng·h/mL],AUC(0-t) [16] [ng·h/mL],IC50 [19] [nM],GI50 [20] [nM],SMILES,Activity [5] [%],Activity [9] [%],GI50 [13] [nM],GI50 [15] [nM],Activity [17] [%],GI50 [18] [nM],further results
4,280,31,7,2100,72,241,52,8,Not Active,950,93,3,210,O=C(NO)c1cnc(N2C[C@@H]3[C@H](C2)[C@H]3NCc2ccc3cc(F)ccc3n2)nc1 [NANATINOSTAT],21,21,750,31,48,560,Ki [11]: 4.8 nM; Activity [21]: 10%; Ratio [22]: 9; IC50 [23]: 10000 nM; GI50 [24]: 48 nM; Ratio [25]: 8.3; IC50 [26]: > 50000 nM; remaining at 0.5 h [27]: 21%; GI50 [28]: 250 nM; IC50 [29]: 200 nM; GI50 [30]: 160 nM; IC50 [31]: > 50000 nM; inhibition (INH) [32]: Not Active; GI50 [33]: 140 nM; inhibition (INH) [34]: Not Active; AUC(0-t) [35]: 775 ng·h/mL; Activity [36]: Active
14,620,43,10,3300,210,265,120,13,Not Active,1480,58,6,410,O=C(NO)c1cnc(N2C[C@@H]3[C@H](C2)[C@H]3NCc2ccc(Cl)cc2)nc1,33,23,1600,60,33,1100,Activity [21]: 11%; Ratio [22]: 16; IC50 [23]: > 50000 nM; GI50 [24]: 92 nM; Ratio [25]: 7.5; IC50 [26]: 50000 nM; remaining at 0.5 h [27]: 38%; GI50 [28]: 500 nM; IC50 [29]: 500 nM; GI50 [30]: 260 nM; IC50 [31]: 10000 nM; inhibition (INH) [32]: Not Active; GI50 [33]: 310 nM; inhibition (INH) [34]: Not Active; AUC(0-t) [35]: 436 ng·h/mL; Activity [36]: Active
